MrgX1 ag: agonists of human MrgX1 receptor. 310,000 compounds, 0.44% hits. B-score at 10 µM. MrgX1-HEK293 cells, Fluo-4 calcium fluorescence, agonist mode; hits give high values. Q96LB2;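 active = calcium response B-score plate-corrected fluorescence ratio at least 3 library SD, with starting fluorescence B-score inside 5 SD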
Target sequence (Q96LB2 whole entry, looked up): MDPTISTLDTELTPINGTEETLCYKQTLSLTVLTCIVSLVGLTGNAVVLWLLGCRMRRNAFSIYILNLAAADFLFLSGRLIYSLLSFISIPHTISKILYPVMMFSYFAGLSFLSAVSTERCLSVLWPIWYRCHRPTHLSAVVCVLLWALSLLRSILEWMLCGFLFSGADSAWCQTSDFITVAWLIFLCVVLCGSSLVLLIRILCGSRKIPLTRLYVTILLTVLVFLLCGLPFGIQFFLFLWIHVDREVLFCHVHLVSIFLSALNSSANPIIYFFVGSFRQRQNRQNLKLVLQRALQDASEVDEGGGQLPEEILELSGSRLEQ
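Assay system: stable human MrgX1 HEK293 cell line. Quantity: 15,000 cells per well. Schedule: cells plated overnight, dye loaded 0.5 h 37 °C, 0.5 h room temperature. Detection: Fluo-4 NW calcium-flux fluorescence, kinetic read. Read-out basis: peak-minus-minimum fluorescence over baseline, converted to B scores. Control set: positive and negative control wells on each plate.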
RGS4 pot: RGS4 potentiation or activation | HEK293 M3R/inducible RGS4, carbachol calcium flux Fluo4; hits give low values | B-score at 10 µM | 310,000 compounds, 0.92% hits | AID 463111;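 active = B-score of the integrated calcium signal more than 4 SD below the library mean, with starting fluorescence not abnormally high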;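 note: negative B-score means reduced calcium response which marks RGS4 activation or potentiation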
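Also added: carbachol at ECmax as muscarinic agonist stimulus; Assay system: HEK293 cells with stable M3R and inducible RGS4; Timing: overnight RGS4 induction, 30 min dye load 37 °C, 20 min compound RT; Measured by: Fluo4-AM (2 µM) calcium-flux fluorescence, kinetic read.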
RGS4 inh: human RGS4 inhibition; AID 463165; B-score at 10 µM; HEK293 M3R/RGS4 inducible, Fluo-4 calcium flux; hits give high values; triggered by carbachol at its EC20; P49798; 310,000 compounds, 0.45% hits;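 active = B-score, a plate-corrected calcium signal, over three deviations above library mean, with baseline fluorescence within five deviations of library mean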;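 note: RGS4 expression induced by doxycycline in cells with stable M3 receptor; B-score is computed from the integrated fluorescence ratio over baseline after carbachol; higher B-score means a larger calcium signal and so more RGS4 inhibition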
Target sequence (P49798 whole entry, looked up): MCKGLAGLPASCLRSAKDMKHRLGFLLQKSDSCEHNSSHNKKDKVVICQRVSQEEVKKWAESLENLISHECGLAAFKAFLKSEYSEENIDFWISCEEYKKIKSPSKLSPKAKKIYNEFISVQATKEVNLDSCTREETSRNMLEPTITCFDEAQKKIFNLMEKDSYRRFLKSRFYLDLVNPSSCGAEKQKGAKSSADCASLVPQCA
Hep lipid drop: modulators of hepatic lipid droplet formation; AML12 mouse hepatocytes, oleate lipid droplets, BODIPY imaging; AID 1656; inhibition, % at 6.5 µM; 240,000 compounds, 0.4% hits;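 active = lipid droplet intensity inhibited by at least 50%, with more than 500 cells counted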
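Test system: AML12 hepatocytes (mouse); reagent: oleate loading, 100 µM; dosing: one dose, 6.5 µM compound; incubation: overnight exposure; signal: fluorescence imaging, 20x objective, two fields per well; read-out basis: % inhibition of corrected integrated BODIPY droplet signal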
MrgX1 allo act: allosterically activates human MrgX1 receptor signaling. Q96LB2. MrgX1-HEK293, Fluo-4 calcium flux, FDSS; hits give high values. B-score at 10 µM. 310,000 compounds, 0.63% hits. AID 588675;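 active = plate-corrected calcium response at least 3 library SD above typical, normal starting fluorescence, not activating the receptor alone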;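 note: compound read alongside a low EC10 to EC30 dose of BAM8-22 agonist; peak minus trough fluorescence over baseline measured at the second addition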
MrgX1 antagonist: antagonists of human MrgX1 receptor; Q96LB2; MRGX1-HEK293 calcium flux, Fluo-4, BAM8-22 antagonism; hits give low values; 310,000 compounds, 1.3% hits; B-score at 10 µM;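 active = calcium-response B-score plate-corrected more than 3 library SD below zero, starting fluorescence within 5 deviations, no agonist response on first addition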;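 note: peak minus trough fluorescence over baseline after final BAM8-22 challenge near maximal dose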
RGS4 block valid: validation of RGS4 inhibitors. shares compounds with RGS4 inh. HEK293 M3R/RGS4, carbachol calcium Fluo-4 fluorescence; carbachol added at its EC20; 0 = buffer wells, 100 = carbachol control. calcium response, % at 10 µM. 1,700 compounds, 65% hits;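 active = duplicate-averaged calcium response above the buffer-only control mean plus 5 SD of those controls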;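 note: integrated fluorescence ratio F max minus min over baseline F0; higher response in RGS4-induced cells means RGS4 inhibition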
M3R Ca ctr: checks RGS4 inhibitor effects in non-induced HEK293 M3R cells. shares compounds with RGS4 inh. carbachol calcium Fluo-4; submaximal (EC20) carbachol stimulus; buffer wells 0%, carbachol control wells 100%. activity (percent), % at 10 µM. 1,900 compounds, 20% hits; call rule not given here;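 note: RGS4 induction absent so cells express M3R without RGS4; higher means more calcium signal and flags a non-specific hit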
RGS4 inh ctr2: signal in non-induced cells without carbachol, RGS4 inhibitor counter-screen. shares compounds with RGS4 inh. HEK293 M3R/RGS4 non-induced, Fluo-4 calcium, no carbachol; normalised: buffer wells 0%, carbachol wells 100%. calcium response (agonist-mode artifact), % at 10 µM. 1,900 compounds, 22% hits;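 active = duplicate-averaged calcium rise in uninduced cells above buffer wells' mean plus 5 SD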
Each line names hits and unclear results; the compound was inactive in the other large screens (follow-up assays come after a bar, where shown). The list is not random: actives were taken first. Their share in the collection is about 3.8%.

CCOC(=O)N1CCN(C(=S)NC(=O)c2ccnn2C)CC1	none
Oc1c(Cl)cc(Cl)cc1C=Nc1ccc(N2CCOCC2)cc1	RGS4 inh 4.98 | RGS4 block valid inactive | M3R Ca ctr inactive | RGS4 inh ctr2 93.0%
O=[N+]([O-])c1ccccc1S(=O)(=O)Nc1cccnc1	none
O=C(CC1Nc2cccc3cccc(c23)NC1=O)Nc1ccccc1 (stereo not drawn)	none | M3R Ca ctr inactive | RGS4 inh ctr2 inactive
COc1ccc(OC)c(-c2nc3cc4ccccc4cc3nc2-c2ccccc2)c1	RGS4 inh 6.77 | RGS4 block valid 14.0% | M3R Ca ctr inactive | RGS4 inh ctr2 93.5%
O=C(c1ccc(COCC(F)(F)F)o1)N1CCCC1	RGS4 inh 5.9 | RGS4 block valid inactive | M3R Ca ctr inactive | RGS4 inh ctr2 inactive
CC(=O)/C(=N/Nc1cccc(C)c1)N1CCOCC1	RGS4 inh 18 | RGS4 block valid 10.0% | M3R Ca ctr 57.5% | RGS4 inh ctr2 inactive
O=[N+]([O-])c1cc(Cl)cc(/C=N/NC(=S)Nc2ccc(S(=O)(=O)N3CCOCC3)cc2)c1O	none | RGS4 block valid inactive | M3R Ca ctr inactive | RGS4 inh ctr2 inactive
Cc1ccccc1NC(=O)c1ccc(Cl)c(NC(=O)c2ccncc2)c1	none
CC1=NN(Cc2ccccc2)C(=O)C1C(c1ccncc1)C(C#N)C#N (stereo not drawn)	RGS4 inh 4.8 | RGS4 block valid 7.5% | M3R Ca ctr inactive | RGS4 inh ctr2 inactive
CCOc1cccc(-c2c(C(=O)N/N=C/c3ccc(C)o3)nnn2-c2nonc2N)c1	none | RGS4 block valid inactive | M3R Ca ctr inactive | RGS4 inh ctr2 inactive
O=c1nc(N2CCCCC2)nc(Nc2ccccc2)[nH]1	none | RGS4 block valid inactive | M3R Ca ctr inactive | RGS4 inh ctr2 inactive
Oc1c(Br)cccc1/C=N/c1ncn[nH]1	RGS4 inh 4.7 | RGS4 block valid 7.5% | M3R Ca ctr inactive | RGS4 inh ctr2 inactive
COc1ccc(NC(=O)CSC(C)c2nc3ccccc3c(=O)[nH]2)cc1 (stereo not drawn)	none
O=C(N/N=C/c1cc2ccccc2nc1Cl)[C@H]1C[C@@H]1c1ccccc1	none
Oc1c(Br)cc(Br)cc1C=Nc1ccc2c(c1)OCCO2	RGS4 inh 5.8 | RGS4 block valid inactive | M3R Ca ctr inactive | RGS4 inh ctr2 74%
CC(C)Cc1nnc(NC(=O)c2cc(-c3ccncc3)nc3ccccc23)s1	none | M3R Ca ctr inactive | RGS4 inh ctr2 inactive
O=C1ON=C(c2ccccc2)/C1=C/c1ccc(O)cc1	RGS4 inh 11 | RGS4 block valid 24% | M3R Ca ctr inactive | RGS4 inh ctr2 22%
CCn1cc(C(=O)N2CCN(c3ccccc3F)CC2)c(=O)c2ccc(C)nc21	none
Cc1ccc(-c2nc(NCc3ccc(F)cc3)n(S(C)(=O)=O)n2)cc1	none
Cc1cccc(Nc2nc(N3CCCCC3)nc(N3CCCCC3)n2)c1	RGS4 inh 9.69 | RGS4 block valid 48.0% | M3R Ca ctr 55.0% | RGS4 inh ctr2 inactive
CCOc1cccc(-c2c(C(=O)N/N=C/c3ccco3)nnn2-c2nonc2N)c1	none | RGS4 block valid inactive | M3R Ca ctr inactive | RGS4 inh ctr2 inactive
Cc1cc(=O)oc2cc(OCC(=O)N3CCN(C(=O)C4COc5ccccc5O4)CC3)ccc12 (stereo not drawn)	none
Cc1[nH]c2ccc(C(=O)NC3CCC(C)CC3)cc2c1C (stereo not drawn)	none
Cc1ccc(-n2nnc3c(=O)oc4ccccc4c32)cc1	none (no result: Hep lipid drop)
COc1ccc(S(=O)(=O)Nc2ccc(O)c3ccccc23)cc1	RGS4 inh 6.8 | RGS4 block valid 10% | M3R Ca ctr inactive | RGS4 inh ctr2 inactive
CCOCCCNC(=S)N(CCO)Cc1cc2cc3c(cc2[nH]c1=O)OCCO3	none | RGS4 block valid inactive | M3R Ca ctr inactive | RGS4 inh ctr2 inactive
O=C(CSc1ccc2nnc(CCNC(=O)c3ccccc3)n2n1)NCCc1ccccc1	none
CSc1ccc(NC(=O)C(C)N2CCN(C)CC2)cc1 (stereo not drawn)	none
CN1C(=O)/C(=C\c2ccncc2)SC1=Nc1ccccc1	RGS4 inh 6.3 | RGS4 block valid 40% | M3R Ca ctr 56% | RGS4 inh ctr2 inactive
C=C(C)C1(O)OC(=O)C=C1OC (stereo not drawn)	RGS4 inh 7.8 | RGS4 block valid 9.0% | M3R Ca ctr inactive | RGS4 inh ctr2 inactive
O=C(c1ccsc1)N1CCCC(N2CCOCC2)C1 (stereo not drawn)	none
CCn1cc(C(=O)NCC(OC)OC)c(=O)c2cc(S(=O)(=O)N3CCC(C)CC3)ccc21	none
Cc1cc(=O)oc2c3c(cc(OCC(=O)N[C@@H](C)C(=O)O)c12)OC(C)(C)CC3	none | M3R Ca ctr inactive | RGS4 inh ctr2 inactive
CCOC(=O)C1CCN(C(=O)CNS(=O)(=O)c2cccs2)CC1	none
Clc1ccc(-c2ccc(C=Nc3ccc(N4CCOCC4)cc3)o2)c(Cl)c1	RGS4 inh 5.41 | RGS4 block valid inactive | M3R Ca ctr inactive | RGS4 inh ctr2 16.5%
Cc1ccnc(NS(=O)(=O)c2ccc(NC(=O)CC(C)c3ccccc3)cc2)n1 (stereo not drawn)	RGS4 inh 6.22 | RGS4 block valid 5.0% | M3R Ca ctr inactive | RGS4 inh ctr2 inactive
Cc1ccc(N=C2NC(=O)/C(=C/c3cccnc3)S2)c(C)c1	RGS4 inh 7.9 | RGS4 block valid 20% | M3R Ca ctr inactive | RGS4 inh ctr2 inactive
CC(CCc1ccccc1)NCc1cccc2ccccc12 (stereo not drawn)	none (no result: Hep lipid drop)
Cc1ccsc1-c1nc(CN2CCCC2c2ccc(F)cc2)c(C)o1 (stereo not drawn)	none
CC1=NNC(=O)C1C(c1ccc(Cl)cc1)C(C#N)C#N (stereo not drawn)	none
COc1ccc(/C=N/n2cc(-c3ccc(OC)cc3)nc2N)cc1	RGS4 inh 37.4 | RGS4 block valid 24.0% | M3R Ca ctr inactive | RGS4 inh ctr2 inactive
COc1ccc(NC(=O)/C(C#N)=C/c2ccc(Sc3nncn3C)c([N+](=O)[O-])c2)cc1	RGS4 inh 6.8 | RGS4 block valid 18% | M3R Ca ctr inactive | RGS4 inh ctr2 inactive
N#C/C(=C\c1cccc([N+](=O)[O-])c1)c1nnc2n1CCCCC2	RGS4 inh 6.06 | RGS4 block valid 15.5% | M3R Ca ctr inactive | RGS4 inh ctr2 inactive
